Assay outcomes from PubChem.
PG9 binder: binds the HIV-1 gp120 antibody PG9; 360,000 tested, 0.43% active; inhibition, % at 6.7 µM; TR-FRET gp120-PG9 antibody binding; AID 624416; in the data active means inhibition above about 8.5%
Rev-erbA mod: modulates human Rev-erb alpha binding to DNA. P20393. Rev-erbα–FITC-DNA binding, fluorescence polarization, 90 min. activity, % at 10 µM. 370,000 tested, 0.79% active. AID 1259318;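 active means activity above about 14%, limit read from the data; passing the limit was not always enough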
NR2E3 ag-1: agonists of human nuclear receptor NR2E3; Q9Y5X4; GST-NR2E3/biotin-RetCOR TR-FRET, 1536-well; 320,000 tested, 0.12% active; inhibition of corepressor binding, % at 4.78 µM;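 active means percent inhibition above the cutoff of mean plus 3 SD of all tested compounds, set per screening campaign, cut at about 20% in these data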
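Material: NR2E3–RetCOR corepressor complex / Incubation: Compound–protein incubation for 5 h at 4 °C / Dosing: compound at 4.8 µM, single dose / Detection: time-resolved FRET / Benchmarks: high control biotin, low control 0.6% DMSO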
VLA-4 inh: inhibition in a human VLA-4 binding assay. 330,000 tested, 0.2% active. AID 2557. VLA-4 expressing cells, ligand binding flow cytometry. inhibition, % (about 7 µM as worked out from the volumes in the protocol); in the data active means inhibition above about 50%
NR2E3 ag-2: human photoreceptor-specific nuclear receptor agonism | Q9Y5X4 | CHO-S Gal4-NCOR/VP16-NR2E3 two-hybrid, luciferase | inhibition of corepressor binding, % at 3.98 µM | 360,000 tested, 0.35% active | AID 602229;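 active means inhibition above the mean of all tested compounds plus 3 SD, cut at about 70% in these data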;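 further: higher means lower luciferase signal from less NR2E3 corepressor binding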
VLA-4 allo CP: human VLA-4 allosteric modulation in cherry picked compounds. shares compounds with VLA-4 inh. U937 cells, HUTS-21 LIBS mAb binding, flow cytometry; LDV ligand present at threefold Kd. inhibition, % at 6.7 µM. 1,300 tested, 2% active; in the data active means inhibition above about 40%
Hits are given with their value; i = inactive; nt = no result shown. Only some compounds are listed: those with a hit (about 1.6% of all), similar ones and a draw of the others.

SMILES	PG9 binder	Rev-erbA mod	NR2E3 ag-1	VLA-4 inh	NR2E3 ag-2	VLA-4 allo CP
CCCCn1c(SCC(=O)Nc2ccc3c(c2)CCC3)nc2ccccc2c1=O	i	i	i	i	i	i
Cc1ccc(CNC(=O)CCCc2cn(C)c3ccccc23)cc1	i	i	i	i	i	i
O=C(NC1CCCCN(Cc2ccc(OC(F)(F)F)cc2)C1=O)c1cccc(C(F)(F)F)c1 (centres undefined)	nt	i	nt	nt	nt	nt
Cc1ccc(NC(=O)C2CCN(C(=O)c3ccc(F)cc3)CC2)nc1	i	i	i	i	i	i
CCOC(=O)c1ccccc1NS(=O)(=O)c1ccc(OCC)cc1	i	i	i	i	i	nt
CCN(C[C@H]1N[C@@](Cc2ccccc2)(C(=O)OC)[C@H]2C(=O)N(Cc3ccccc3)C(=O)[C@@H]12)S(=O)(=O)c1ccc(-c2ccccc2)cc1	i	i	nt	i	i	i
CC(=O)Nc1cccc(-c2nc3ccccc3n2C(C(=O)NC(C)(C)C)C2CC2)c1 (centres undefined)	i	i	nt	nt	nt	nt
Cc1ccc(Cc2c(-c3ccc(F)cc3)nc3c(Cl)cc(C(F)(F)F)cn23)cc1	i	i	nt	nt	i	nt
COc1ccc(CCC[C@@H](CCC(=O)N(c2ccccc2)c2ccccc2)CCc2ccccc2)cc1	nt	i	nt	nt	nt	nt
CCOC(=O)C1CCCN(C2CC(=O)N(c3ccc(C)c(C)c3)C2=O)C1 (centres undefined)	i	i	i	i	i	i
Cc1cc(Br)cc2c(C(=O)NCC3CCCO3)cc(-c3ccccc3)nc12 (centres undefined)	i	i	i	i	i	nt
Cc1nc2ccc(NC(=O)c3ccc(F)cc3Cl)cc2c(=O)[nH]1	nt	i	nt	nt	nt	nt
C=CCn1c(O)c(C2=c3ccccc3=NC2=O)c2ccccc21	i	i	i	51	i	i
CCCOc1ncnc2c1[nH]c1ccc(C)cc12	nt	nt	i	i	nt	i
CC(C)NC(=O)Cn1cc(C(=O)C(=O)N2CCOCC2)c2ccccc21	i	i	i	i	i	i
O=C(c1cc(-c2ccc(Br)cc2)nc2ccccc12)N1CCN(c2ccccc2O)CC1	i	i	i	i	i	i
CCOc1ccc(-n2c(SCC(=O)Nc3ccccc3-c3ccccc3)nnc2-c2ccncc2)cc1	nt	i	nt	nt	nt	nt
CCOc1ccc(N(Cc2ccc(OC)c(OC)c2)C(=O)c2ccco2)cc1	i	i	i	68	i	i
CCOCC(O)CNc1ccccc1 (centres undefined)	i	i	i	i	i	i
O=C(CCc1ccccc1)NC(=S)Nc1cccc(Br)c1	i	i	i	i	i	nt
Cc1c(Nc2ccc(C=O)cc2)c(=O)n(-c2ccccc2)n1C	i	i	i	i	i	nt
Cc1ccccc1C(=O)N1CCC(C(=O)Nc2ccc(C(C)C)cc2)CC1	i	i	i	i	i	i
COCCn1c(=NC(=O)c2cc(Cl)sc2Cl)sc2cc(S(N)(=O)=O)ccc21	i	i	i	i	i	nt
COCCNC(=O)/C(C#N)=C/c1ccc(O)cc1	i	i	i	i	i	i
Cc1ccc(C)c2c1cc(C)c1nnc(SCC(=O)N3CCCc4ccccc43)n12	i	i	i	i	i	nt
SMILES	PG9 binder	Rev-erbA mod	NR2E3 ag-1	VLA-4 inh	NR2E3 ag-2	VLA-4 allo CP
COc1ccccc1CCn1cnc(-c2ccccc2OC)c1C(C)C	i	i	nt	nt	nt	nt
Cc1noc(C)c1NC(=O)N(C)C[C@H]1Oc2ccc(NC(=O)c3ccncc3)cc2C(=O)N([C@H](C)CO)C[C@@H]1C	i	i	nt	i	i	nt
COC(=O)C1=C(C)N(Cc2ccccc2C(F)(F)F)C(=NCc2ccc3c(c2)OCO3)NC1c1ccc(C(F)(F)F)cc1 (centres undefined)	i	i	nt	nt	nt	nt
O=C(NCc1ccco1)c1ccc(Cn2c(=O)c3ccccc3n(Cc3cccc(Cl)c3)c2=O)cc1	i	i	i	i	i	nt
O=C(Nc1ccsc1C(=O)O)c1cccc(C(F)(F)F)c1	i	i	i	i	i	i
CCOCCCNC(=O)/C(C#N)=C/c1ccc(Cl)c([N+](=O)[O-])c1	i	i	i	59	i	i
O=C(NCCc1ccc(F)cc1)C1CCN(C(=O)Nc2ccccc2)CC1	i	i	i	58	i	i
O=S(=O)(Nc1ncccn1)c1cc(Cl)ccc1Cl	i	i	i	i	i	i
CCc1nnc(NC(=O)OCc2ccccc2)s1	i	i	i	57	i	i
